Laboratory results from ChEMBL document CHEMBL1150130, “Activity-guided isolation of constituents of Renealmia nicolaioides with the potential to induce the phase II enzyme quinone reductase” (J Nat Prod, 2002).
Converted amounts (≈) assume the structure as drawn.

Assays:
Plasmodium falciparum = assay: Antiplasmodial activity against Plasmodium falciparum D6; assay type: functional, organism-based
[1] = Cytotoxicity against mouse Hepa-1c1c7 cells; assay type: cell-based
In short: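 Mouse Hepa 1c1c7 hepatoma cells were cultured and assessed in the same system as the QR induction assay. IC50 was taken as the concentration causing half-maximal inhibition of cell viability.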

[2] = Chemopreventive index, ratio of IC50 for mouse Hepa-1c1c7 cells to drug level required to double specific NADPH:quinone reductase activity in mouse Hepa-1c1c7 cells; assay type: functional
In short: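 Cultured mouse hepatoma Hepa 1c1c7 cells treated with extracts, fractions or pure isolates. QR induction was expressed as CD, the concentration that doubles QR specific activity. IC50 was the concentration giving half-maximal inhibition of cell viability in the same cells. Index computed as IC50/CD. Sulforaphane served as positive control.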

Row | Structure (SMILES) | IC50 (Plasmodium falciparum) [µg/mL] | IC50 [1] [µg/mL] | Ratio [2]
1 | C/C1=C\CC[C@](C)(O)/C=C/[C@H](C(C)C)CC1 | < 5 |  | 
2 | COc1cc(O)c2c(c1)O[C@H](c1ccccc1)CC2=O (racemic) [PINOSTROBIN] |  | > 100 | >111
3 | COc1cc(O)c(C(=O)/C=C/c2ccccc2)c(OC)c1 [FLAVOKAWAIN B] |  | 7.2 (≈ 25.3 µM) | 
4 | C[S+]([O-])CCCCN=C=S (stereo not drawn) [SULFORAPHANE] |  | 2.07 (≈ 11.7 µM) | 23.8

Continued, in another order:

Row | IC50 (Plasmodium falciparum) [µg/mL] | Structure (SMILES) | IC50 [1] [µg/mL] | Ratio [2]
5 | < 5 | C=C1CC[C@@H](C(C)C)/C=C/[C@@](C)(O)CC[C@@H]1O |  | 
6 | < 5 | CC(C)C1=CC[C@@]2(C)[C@H](O)CC[C@](C)(O)[C@@H]2C1 [OPLODIOL] |  | 
